Test results as given in ChEMBL document CHEMBL2046427, “Nonhematotoxic naphthalene diimide modified by polyamine: synthesis and biological evaluation” (J Med Chem, 2012).
Active and inactive are the calls of the source. No cut-off for these calls is given here.

What was measured:
[1] = system: Mus musculus; experiment: Toxicity in mouse H22 cells bearing Kunming mouse assessed as change in spleen index number at 0.2 mg/kg, iv administered for 7 days measured on day 8 relative to vehicle treated control; type: organism-based; design: dose 0.2 mg/kg, route intravenous; settings: in vivo, 168 h
Procedure, shortened: (§1)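 Tumour-bearing Kunming mice (10/group) dosed iv daily for 7 days, then killed on day 8. Blood and bone marrow counted on a Coulter counter for platelets, RBC, WBC and marrow cells. Spleen and thymus weighed; organ index (%) = (organ weight/body weight) × 100. Mean ± SD; Student's t test or ANOVA with q test versus saline.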

[2] = system: H22; experiment: Antimetastatic activity against mouse H22 cells xenografted in Kunming mouse assessed as decrease in lung metastasis focuses at 0.2 mg/kg, iv administered on day 11 post-tumor injection for 7 days measured on day 18 relative to vehicle treated control; type: functional, organism-based; design: dose 0.2 mg/kg
[3] = system: Mus musculus; experiment: Toxicity in mouse H22 cells bearing Kunming mouse assessed as weight loss at 0.2 mg/kg, iv administered for 7 days measured on day 8 relative to vehicle treated control; type: organism-based; design: dose 0.2 mg/kg, route intravenous; settings: in vivo, 168 h
Procedure, shortened: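 Body weight tracked during 7 consecutive days of daily iv dosing in tumour-bearing Kunming mice, with saline controls; animals killed on day 8.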

[4] = system: MDA-MB-231; experiment: Cytotoxicity against human MDA-MB-231 cells after 48 hrs by MTT assay; type: functional, cell-based; settings: MDA-MB-231, 48 h
Procedure, shortened: (§2)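 MTT conversion assay at 37 °C, 5% CO₂. […] Inhibition relative to untreated cells as 100%; IC50 by linear regression, mean of three independent experiments.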

[5] = system: Mus musculus; experiment: Toxicity in mouse H22 cells bearing Kunming mouse assessed pathological changes in liver at 0.2 mg/kg, iv administered for 7 days measured on day 8 by hematoxylin and eosin staining relative to vehicle treated control; type: organism-based; design: dose 0.2 mg/kg, route intravenous; settings: in vivo, 168 h
[6] = system: Mus musculus; experiment: Toxicity in mouse H22 cells bearing Kunming mouse assessed as decrease in platelet number at 0.2 mg/kg, iv administered for 7 days measured on day 8 relative to vehicle treated control; type: organism-based; design: dose 0.2 mg/kg, route intravenous; settings: in vivo, 168 h; procedure, shortened: as §1
[7] = system: HepG2; experiment: Cytotoxicity in human HepG2 cells assessed as decrease in mitochondrial membrane potential at 10 uM after 48 hrs by fluorescence-based high-content screening assay; type: functional, cell-based
[8] = system: HCT-116; experiment: Cytotoxicity against human HCT116 cells after 48 hrs by MTT assay; type: functional, cell-based; settings: HCT-116, 48 h; procedure, shortened: as §2
[9] = system: HepG2; experiment: Cytotoxicity against human HepG2 cells assessed as cell nuclear shrinkage after 48 hrs by Hoechst 33342-based fluorescence-based high-content screening assay; type: functional
Procedure, shortened: (§3)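 HepG2 seeded 5 × 10³/well; after 12 h treated at 1, 5, 10, 15 and 30 μM for 48 h. Multiparameter cytotoxicity kit staining imaged by high-content screening: Hoechst 33342 for nuclear morphology, permeability dye (green nuclei) for membrane integrity, mitochondrial potential dye, and a weak-base dye for lysosomal mass/pH.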

[10] = system: Mus musculus; experiment: Toxicity in mouse H22 cells bearing Kunming mouse assessed as decrease in white blood cells number at 0.2 mg/kg, iv administered for 7 days measured on day 8 relative to vehicle treated control; type: organism-based; design: dose 0.2 mg/kg, route intravenous; settings: in vivo, 168 h; procedure, shortened: as §1
[11] = system: HepG2; experiment: Cytotoxicity against human HepG2 cells assessed as mitochondrial permeability augmentation after 48 hrs by fluorescence-based high-content screening assay; type: functional, cell-based; procedure, shortened: as §3
[12] = system: HepG2; experiment: Induction of apoptosis in human HepG2 cells assessed as phosphatidylserine externalisation at 10 uM after 48 hrs by annexinV/FITC-based high-content screening assay; type: functional, cell-based
Procedure, shortened: (§4)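 HepG2 in 24-well plates treated at 10 μM for 48 h, harvested and stained with annexin V–FITC/propidium iodide kit or cleaved caspase 3 indirect immunofluorescence. Imaging by high-content screening with target-activation analysis; comparison against control.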

[13] = system: H22; experiment: Antitumor activity against mouse H22 cells xenografted in Kunming mouse assessed as decrease in cell survival at 0.2 mg/kg, iv administered on day 8 post-tumor injection for 7 days measured on day 16 by hematoxylin and eosin staining relative to vehicle treated control; type: functional, organism-based; design: dose 0.2 mg/kg
[14] = system: Mus musculus; experiment: Toxicity in mouse H22 cells bearing Kunming mouse assessed pathological changes in brain at 0.2 mg/kg, iv administered for 7 days measured on day 8 by hematoxylin and eosin staining relative to vehicle treated control; type: organism-based; design: dose 0.2 mg/kg, route intravenous; settings: in vivo, 168 h
[15] = system: HepG2; experiment: Cytotoxicity against human HepG2 cells assessed as decrease in mitochondrial membrane potential after 48 hrs by fluorescence-based high-content screening assay; type: functional, cell-based; procedure, shortened: as §3
[16] = system: HepG2; experiment: Cytotoxicity against human HepG2 cells after 48 hrs by MTT assay; type: functional, cell-based; settings: HepG2, 48 h; procedure, shortened: as §2
[17] = system: H22; experiment: Antimetastatic activity against mouse H22 cells xenografted in Kunming mouse assessed as tumor weight at 0.2 mg/kg, iv administered on day 11 post-tumor injection for 7 days measured on day 18 (reference value: 0.34 +/- 0.15 g); type: functional
[18] = system: Mus musculus; experiment: Toxicity in mouse H22 cells bearing Kunming mouse assessed pathological changes in kidney at 0.2 mg/kg, iv administered for 7 days measured on day 8 by hematoxylin and eosin staining relative to vehicle treated control; type: organism-based; design: dose 0.2 mg/kg, route intravenous; settings: in vivo, 168 h
[19] = system: HepG2; experiment: Induction of apoptosis in human HepG2 cells assessed as reactive oxygen species generation at 10 uM after 48 hrs by […]-based staining; type: functional, cell-based
Procedure, shortened: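 HepG2 given 10 μM for 48 h; intracellular ROS by DCFH-DA staining imaged by high-content screening, compared with untreated control.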

[20] = system: Mus musculus; experiment: Toxicity in mouse H22 cells bearing Kunming mouse assessed as decrease in red blood cells number at 0.2 mg/kg, iv administered for 7 days measured on day 8 relative to vehicle treated control; type: organism-based; design: dose 0.2 mg/kg, route intravenous; settings: in vivo, 168 h; procedure, shortened: as §1
[21] = system: Mus musculus; experiment: Toxicity in mouse H22 cells bearing Kunming mouse assessed pathological changes in lung at 0.2 mg/kg, iv administered for 7 days measured on day 8 by hematoxylin and eosin staining relative to vehicle treated control; type: organism-based; design: dose 0.2 mg/kg, route intravenous; settings: in vivo, 168 h
[22] = system: H22; experiment: Antitumor activity against mouse H22 cells xenografted in Kunming mouse assessed as tumor growth inhibition at 0.2 mg/kg, iv administered on day 8 post-tumor injection for 7 days measured on day 16 relative to vehicle treated control; type: functional; settings: read-out: GI
Procedure, shortened: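 Male Kunming mice, 5 weeks, 18−22 g, injected sc with 2 × 10⁶ H22 cells. From day 8, randomized groups got caudal vein injection (0.2 or 5 mg/kg, or physiologic saline) for 7 consecutive days. On day 16 tumours excised and weighed; inhibitory rate (%) = [(A − B)/A] × 100 using mean tumour weights of control (A) and treated (B). Tumours formalin-fixed, H&E-stained.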

[23] = system: H22; experiment: Antitumor activity against mouse H22 cells xenografted in Kunming mouse assessed as median survival time at 0.2 […], iv administered 24 hrs post-tumor injection for 7 days relative to vehicle treated control; type: functional
Procedure, shortened: (§5)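 Kunming mice bearing H22 cells; iv (caudal vein) dosing or physiologic saline control started 24 h after inoculation and given for 7 consecutive days. Median survival time recorded per group; activity judged as increase in lifespan versus saline control.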

[24] = system: HepG2; experiment: Cytotoxicity in human HepG2 cells assessed as mitochondrial membrane damage at 10 uM after 48 hrs by fluorescence-based high-content screening assay; type: functional, cell-based
[25] = system: Mus musculus; experiment: Toxicity in mouse H22 cells bearing Kunming mouse assessed pathological changes in spleen at 0.2 mg/kg, iv administered for 7 days measured on day 8 by hematoxylin and eosin staining relative to vehicle treated control; type: organism-based; design: dose 0.2 mg/kg, route intravenous; settings: in vivo, 168 h
[26] = system: Mus musculus; experiment: Hematotoxicity in mouse H22 cells bearing Kunming mouse assessed as decrease in bone marrow cell numbers at 0.2 mg/kg, iv administered for 7 days measured on day 8 relative to vehicle treated control; type: organism-based; design: dose 0.2 mg/kg, route intravenous; settings: in vivo, 168 h; procedure, shortened: as §1
[27] = system: H22; experiment: Antitumor activity against mouse H22 cells xenografted in Kunming mouse assessed as median survival time at 0.2 […], iv administered 24 hrs post-tumor injection for 7 days (reference value: 12.7 +/- 2.5 days); type: functional; procedure, shortened: as §5
[28] = system: Mus musculus; experiment: Toxicity in mouse H22 cells bearing Kunming mouse assessed as change in thymus index number at 0.2 mg/kg, iv administered for 7 days measured on day 8 relative to vehicle treated control; type: organism-based; design: dose 0.2 mg/kg, route intravenous; settings: in vivo, 168 h; procedure, shortened: as §1
[29] = system: HepG2; experiment: Induction of apoptosis in human HepG2 cells assessed as caspase 3 activation at 10 uM after 48 hrs by indirect immunofluorescence method; type: functional, cell-based; procedure, shortened: as §4
[30] = system: H22; experiment: Antimetastatic activity against mouse H22 cells xenografted in Kunming mouse assessed as decrease in lung tumor burden at 0.2 mg/kg, iv administered on day 11 post-tumor injection for 7 days measured on day 18 relative to vehicle treated control; type: functional, organism-based; design: dose 0.2 mg/kg
[31] = system: Mus musculus; experiment: Toxicity in mouse H22 cells bearing Kunming mouse assessed pathological changes in heart at 0.2 mg/kg, iv administered for 7 days measured on day 8 by hematoxylin and eosin staining relative to vehicle treated control; type: organism-based; design: dose 0.2 mg/kg, route intravenous; settings: in vivo, 168 h
[32] = system: HepG2; experiment: Cytotoxicity against human HepG2 cells assessed as acruement in lysosomal mass/pH after 48 hrs by fluorescence-based high-content screening assay; type: functional, cell-based; procedure, shortened: as §3
[33] = system: HepG2; experiment: Cytotoxicity in human HepG2 cells assessed as gain in lysosomal mass/pH at 10 uM after 48 hrs by fluorescence-based high-content screening assay; type: functional, cell-based
[34] = system: HepG2; experiment: Cytotoxicity in human HepG2 cells assessed as loss of cell membrane integrity at 10 uM after 48 hrs by fluorescence-based high-content screening assay; type: functional

`Cl.NCCCNCCCCNCCCN1C(=O)c2ccc3c4c(ccc(c24)C1=O)C(=O)N(CCCNCCCCNCCCN)C3=O` was tested, and the Activity [1] was “Non-toxic”, the Activity [2] was “Active” and the Activity [3] was “Non-toxic”. For the same molecule, the IC50 [4] was 450 nM, the Activity [5] was “Non-toxic” and the Activity [6] was “Non-toxic”. The Activity [7] was “Active”, the IC50 [8] was 130 nM and the Activity [9] was “Dose-dependent effect”. The Activity [10] was “Non-toxic”, the Activity [11] was “Dose-dependent effect” and the Activity [12] was “Active”. The Activity [13] was “Active”, the Activity [14] was “Non-toxic” and the Activity [15] was “Dose-dependent effect”. For the same molecule, the IC50 [16] was 1220 nM, the Activity [17] was 0.17 g and the Activity [18] was “Non-toxic”. For the same molecule, the Activity [19] was “Active”, the Activity [20] was “Non-toxic” and the Activity [21] was “Non-toxic”. The inhibition in vivo at 0.2 mg/kg [22] was 51.8%, the Ratio [23] was 2.3 and the Activity [24] was “Active”. For the same molecule, the Activity [25] was “Non-toxic”, the Activity [26] was “Non-toxic” and the MST [27] was 29.8 days. For the same molecule, the Activity [28] was “Non-toxic”, the Activity [29] was “Active” and the Activity [30] was “Active”. The Activity [31] was “Non-toxic”, the Activity [32] was “Dose-dependent effect” and the Activity [33] was “Active”. The Activity [34] was “Active”.
